In one assay the test system is B16 melanoma tumors. Briefly: B16 melanoma tumors in C57BL/6 mice. It counts as in vivo, mouse. Conditions: 12 mg, daily, 5 d/wk, s.c.
Assay [1] has as its system IFNγ+ cells in human peripheral blood. The assay can be described thus: Induction of IFNγ+ cells in human peripheral blood in vitro. Conditions: 20 µg/ml. Type of assay: cell-based. An outline of the steps: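 Whole heparinized blood (0.1 ml) from healthy volunteers was incubated with test agent at 37°C for 4 h. RBCs were lysed with hypotonic buffer (10 mM Tris pH 7.4, 10 mM NaCl), and the WBC pellet was washed and resuspended in RPMI 1640/10% FCS. IFNγ+ cells were quantified by human IFNγ ELISPOT (16 h culture). Values are mean ± SD of duplicates.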

In assay [2] the test system is IFNγ+ cells in mouse splenocytes. The assay can be described thus: Induction of IFNγ+ cells in mouse splenocytes in vitro. It counts as cell-based. The note with it: optimal dose 20 µg/ml. The method, boiled down:
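Splenocytes came from female 129 mice, 3–5 weeks old. They were cultured 16 h in RPMI 1640/10% FCS with or without test agent in plates coated with anti-mouse IFNγ antibody. IFNγ+ cells were detected in situ by ELISPOT and counted with an automated reader. Values are mean ± SD of duplicates.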

In assay [3] the test system is cellular phospho-tyrosine proteins in Jurkat cells. Briefly: Profile of cellular phospho-tyrosine proteins in Jurkat cells. Type of assay: cell-based, human. The note with it: 10 min.

Data on two compounds can be found in PMC3049920 (Journal of immunology (Baltimore, Md. : 1950), 2010).

For the compound `O.O.O.O.O.O.O.O.O.O=C([O-])[C@@H]1[O][Sb](=[O])([O][Sb]2(=[O])[O][C@H]([C@H](O)CO)[C@H](O)[C@H](C(=O)[O-])[O]2)[O][C@H]([C@H](O)CO)[C@@H]1O.[Na+].[Na+].[Na+]` (stereo partly shown) [SSG, sodium stibogluconate], the “response of B16 tumors” value in the assay with B16 melanoma tumors is “not responsive”. The “induction of IFNγ+ cells” value in assay [1] is on record as ~ 2 fold. Besides, in assay [2], the “maximal increase of IFNγ+ cells” value was ~ 3 fold.
Turning to pervanadate [pervanadate (PV)], the “effect on profile of cellular phospho-tyrosine proteins” value in assay [3] is recorded as “marked increases of multiple phosphotyrosine proteins”.
